Positions count from the first letter of the chain named. Several values for one entry are separate records, joined by “and”; a condition that tells them apart may be missing. Equal entries are not always repeated.
What was measured:
[1] = target: T1, human Hv1 H140A (H^2.40A) (Homo sapiens, UniProt Q96D96, H140A); assay: Whole-cell voltage clamp, Zn^2+ modulation of GAQ gating; type: cell-based
T1 sequence (Q96D96 1-273 H140A): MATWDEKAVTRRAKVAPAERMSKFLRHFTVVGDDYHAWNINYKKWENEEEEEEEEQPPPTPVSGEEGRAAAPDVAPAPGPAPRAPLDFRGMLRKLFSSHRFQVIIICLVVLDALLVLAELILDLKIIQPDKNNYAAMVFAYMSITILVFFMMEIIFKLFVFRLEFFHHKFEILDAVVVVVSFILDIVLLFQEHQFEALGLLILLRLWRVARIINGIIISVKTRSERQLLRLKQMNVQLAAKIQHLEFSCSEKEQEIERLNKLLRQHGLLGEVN
In short: (§1)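 Whole-cell patch clamp at ~21°C. Pipette and bath (mM): ~80 TMA-MeSO3, 100 Bis-Tris, 8 HCl, pH 6.5, 310–320 mOsm. ZnCl2 was diluted into bath solution and applied by gravity superfusion, at least 2 min per change. Test step voltage was set per construct from its V0.5. G_STEP = end-of-step current/(V−V_REV). Effect = 1 − G_Zn/G_control, fitted to the Hill equation. IC50 and nH are means ± SEM from separate cells. ΔpIC50 was tested by unpaired t test, P<0.05.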

[2] = target: T2, human Hv1 E119H (E^1.58H) (Homo sapiens, UniProt Q96D96, E119H); assay: as above; type: cell-based
T2 sequence (Q96D96 1-273 E119H): T1 sequence (Q96D96 1-273 H140A) with E119H, A140H
In short: as §1

[3] = target: T3, human Hv1 D130H (D^1.69H) (Homo sapiens, UniProt Q96D96, D130H); assay: as above; type: cell-based
T3 sequence (Q96D96 1-273 D130H): T1 sequence (Q96D96 1-273 H140A) with D130H, A140H
In short: as §1

human Hv1 D130H-H193A = target: T4, human Hv1 D130H-H193A (Homo sapiens, UniProt Q96D96, D130H/H193A); assay: as above; type: cell-based
T4 sequence (Q96D96 1-273 D130H/H193A): T1 sequence (Q96D96 1-273 H140A) with D130H, A140H, H193A
In short: as §1

[4] = target: T5, human Hv1 D112N (D^1.51N) (Homo sapiens, UniProt Q96D96, D112N); assay: Whole-cell voltage clamp, Zn^2+ modulation of GAQ gating; type: cell-based
T5 sequence (Q96D96 1-273 D112N): T1 sequence (Q96D96 1-273 H140A) with D112N, A140H
In short: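 Zn2+ effect was read from tail current, not end-of-step current. Whole-cell recording at ~21°C with pH 6.5 pipette and bath solutions (mM: ~80 TMA-MeSO3, 100 Bis-Tris, 8 HCl). ZnCl2 was diluted in bath solution and gravity-superfused, at least 2 min per change. Concentration–response was fitted to the Hill equation, with IC50 values from separate cells. ΔpIC50 was compared by unpaired Student's t test, P<0.05.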

[5] = target: human Hv1 H140A-D185H-H193A-R205H (Homo sapiens, UniProt Q96D96, D185H/H140A/H193A/R205H); assay: Whole-cell voltage clamp, Zn^2+ modulation of GAQ gating; type: cell-based
In short: as §1

human Hv1 H140A-H193A = target: T6, human Hv1 H140A-H193A (Homo sapiens, UniProt Q96D96, H140A/H193A); conditions: double mutant; ref Ramsey et al., 2006; cited from earlier work
T6 sequence (Q96D96 1-273 H140A/H193A): T1 sequence (Q96D96 1-273 H140A) with H193A

[6] = VSTEP 100 mV, calculated as log (IC50)
[7] = VSTEP 120 mV, calculated as log (IC50)
[8] = read-out: IC50, fit of the mean data to a Hill function, Fig. 4C

Chain of human Hv1 H140A-D185H-H193A-R205H (Q96D96 whole entry H140A/D185H/H193A/R205H): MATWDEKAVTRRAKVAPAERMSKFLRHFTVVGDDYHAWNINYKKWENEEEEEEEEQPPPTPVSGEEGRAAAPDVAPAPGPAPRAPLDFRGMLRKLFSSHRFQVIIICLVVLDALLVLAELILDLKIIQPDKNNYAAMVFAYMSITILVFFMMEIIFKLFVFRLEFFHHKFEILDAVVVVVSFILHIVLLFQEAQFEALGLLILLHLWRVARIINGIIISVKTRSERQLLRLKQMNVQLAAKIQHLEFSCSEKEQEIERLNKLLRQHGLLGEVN

**Q.** With `[Cl-].[Cl-].[Zn+2]` [Zn^2+, ZnCl2] as the compound, how does the “nH, fit of the mean data to a Hill function” value (“nH, fit of the mean data” for short) ([1]; Fig. 2C) read?
**A.** Its value is 0.7.

**Q.** What about the “Mean ΔpIC50 = (pIC50_1 - pIC50_2)” value ([1]; H140A vs WT) of the same compound?
**A.** Its value is −1.02.

**Q.** What about the Hill value ([1]; VSTEP 100 mV) of the same compound?
**A.** The Hill value was 0.67.

**Q.** What about the pIC50 [1, 6] of the same compound?
**A.** The pIC50 was −4.41.

**Q.** What about the IC50 ([1]; read-out: IC50, fit of the mean data to a Hill function, Fig. 2C) of the same compound?
**A.** Its IC50 is 39 µM.

**Q.** And the “Mean ΔpIC50 = (pIC50_1 - pIC50_2)” value ([2]; E119H vs WT)?
**A.** Its value is 0.8 and 0.77.

**Q.** What about the “nH, fit of the mean data” value ([2]; Fig. 3C) of the same compound?
**A.** The value was 0.9.

**Q.** And the Hill value ([2]; VSTEP 100 mV)?
**A.** The Hill value was 1.08.

**Q.** And the pIC50 [2, 6]?
**A.** Its pIC50 is 6.22.

**Q.** And the IC50 ([2]; read-out: IC50, fit of the mean data to a Hill function, Fig. 3C)?
**A.** Its IC50 is 0.6 µM.

**Q.** What about the “Mean ΔpIC50 = (pIC50_1 - pIC50_2)” value ([3]; D130H vs WT) of the same compound?
**A.** The value was 0.22.

**Q.** What about the “nH, fit of the mean data” value ([3]; Fig. 4C) of the same compound?
**A.** Its value is 0.7.

**Q.** And the Hill value ([3]; VSTEP 120 mV)?
**A.** Its Hill value is 0.95.

**Q.** And the pIC50 [3, 7]?
**A.** Its pIC50 is 5.67.

**Q.** What about the IC50 [3, 8] of the same compound?
**A.** The IC50 was 2.4 µM.

**Q.** What about the “Mean ΔpIC50 = (pIC50_1 - pIC50_2)” value (human Hv1 D130H-H193A; D130H-H193A vs D130H) of the same compound?
**A.** The value was −0.16.

**Q.** And the “Mean ΔpIC50 = (pIC50_1 - pIC50_2)” value (human Hv1 D130H-H193A; D130H-H193A vs H193A)?
**A.** Its value is 1.44.

**Q.** And the “nH, fit of the mean data” value (human Hv1 D130H-H193A; Fig. 4C)?
**A.** Its value is 0.6.

**Q.** And the Hill value (human Hv1 D130H-H193A; VSTEP 120 mV)?
**A.** The Hill value was 0.91.

**Q.** And the pIC50 (human Hv1 D130H-H193A; [7])?
**A.** The pIC50 was 5.51.

**Q.** What about the IC50 (human Hv1 D130H-H193A; [8]) of the same compound?
**A.** Its IC50 is 5.6 µM.

**Q.** And the “Mean ΔpIC50 = (pIC50_1 - pIC50_2)” value ([4]; D112N vs WT)?
**A.** The value was −0.03.

**Q.** And the Hill value ([4]; VSTEP 140 mV, determined from tail current)?
**A.** The Hill value was 0.76.

**Q.** What about the pIC50 ([4]; VSTEP 140 mV, determined from tail current, calculated as log (IC50)) of the same compound?
**A.** Its pIC50 is 5.03.

**Q.** And the IC50 ([4]; read-out: Mean IC50 @ VSTEP, VSTEP 140 mV, pH 6.5, determined from tail current)?
**A.** Its IC50 is 9.5 µM.

**Q.** What about the “Mean ΔpIC50 = (pIC50_1 - pIC50_2)” value ([5]; H140A-D185H-H193A-R205H vs H140A-D185H-H193A) of the same compound?
**A.** The value was 0.54.

**Q.** What about the “Mean pIC50” value ([5]; Table 2 only, calculated as log (IC50)) of the same compound?
**A.** The value was −3.68.

**Q.** And the “Zn^2+ sensitivity” value (human Hv1 H140A-H193A)?
**A.** Its value is “essentially insensitive to submillimolar”.
